How the values were obtained:
Aspergillus flavus [1] = assay: Antifungal activity against Aspergillus flavus assessed as mycelial growth at 60 uL after 4 to 12 days by agar disk diffusion method relative to untreated control; type: functional
Method in brief: (§1)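 Aspergillus flavus, isolated from feeds, was grown on PDA plates seeded with 6 mm mycelial plugs from 10-day cultures. Three paper disks per dish carried either 60 µL pure essential oil or 60, 40 or 20 µL of single major oil constituents. Plates were sealed and incubated in the dark at 22 °C. Average colony diameter was read at 4, 8 and 12 days against water-impregnated disk controls.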

Aspergillus flavus [2] = assay: Antifungal activity against Aspergillus flavus assessed as mycelial growth at 20 uL after 4 to 12 days by agar disk diffusion method relative to untreated control; type: functional; method in brief: as §1

Row | SMILES | Activity (Aspergillus flavus [1]) [%] | Activity (Aspergillus flavus [2]) [%]
1 | CC1=CCC(=C(C)C)CC1 [TERPINOLENE] | 0 | 0
2 | CC1=CC[C@@H](C(C)(C)O)CC1 [ALPHA-TERPINEOL] | 100 | 100
3 | CC1=CC[C@H](C(C)C)C=C1 [ALPHA-PHELLANDRENE] | 0 | 0
4 | CC1=CC=C(C(C)C)CC1 [ALPHA-TERPINENE] | 0 | 0
5 | CC1=CCC(C(C)C)=CC1 [GAMMA-TERPINENE] | 0 | 0
6 | CC1=CCC(O)(C(C)C)CC1 (configuration not stated) [TERPINEOL] | 100 | 100

Reference: ChEMBL document CHEMBL3046752, “Characterization of the volatile constituents in the essential oil of Pistacia lentiscus L. from different origins and its antifungal and antioxidant activity” (2007)
